Screening data from PubChem BioAssay.
SENP7 inh – SENP7 protease inhibitors, primary screen, biochemical, luminescence, uHTS. Sentrin-specific protease 7 (Homo sapiens), Q9BQF6. recombinant SENP7, Z-RLRGG-aminoluciferin luminescence, 40 min. inhibition, % at 5 µM. actives 1.5% (n = 330,000);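 active means inhibition above about 50% at the single test dose, limit read from the data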;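 further: plate controls were DMSO with enzyme for no effect and no enzyme buffer wells for full effect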
SENP8 block-1 – SENP8 protease inhibitors, primary screen, biochemical, luminescence | inhibition, % at 10 µM | actives 1.2% (n = 330,000) | Sentrin-specific protease 8 (Homo sapiens), Q96LD8 | AID 2540, 2010 | purified SENP8, Z-RLRGG-aminoluciferin cleavage; in the data active means inhibition above about 50%
Target sequence (Q96LD8 whole entry, looked up): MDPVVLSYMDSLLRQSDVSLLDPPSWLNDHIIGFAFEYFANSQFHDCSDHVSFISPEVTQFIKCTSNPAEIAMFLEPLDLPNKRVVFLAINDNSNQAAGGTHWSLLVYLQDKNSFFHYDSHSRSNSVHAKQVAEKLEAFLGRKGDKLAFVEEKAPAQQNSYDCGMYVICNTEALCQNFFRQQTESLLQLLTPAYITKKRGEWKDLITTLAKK
SENP6 inh – SENP6 protease inhibitors, primary screen, biochemical, luminescence, uHTS; inhibition, % at 10 µM; actives 1.8% (n = 330,000); Recombinant SENP6 catalytic domain, aminoluciferin luminescence; Sentrin-specific protease 6 (Homo sapiens), Q9GZR1;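 active means inhibition above about 50% at the single tested dose, limit read from the data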;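 further: plate controls were DMSO wells with enzyme for no effect and DMSO wells lacking enzyme for full effect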
Target sequence (Q9GZR1 628-1112 limits assumed): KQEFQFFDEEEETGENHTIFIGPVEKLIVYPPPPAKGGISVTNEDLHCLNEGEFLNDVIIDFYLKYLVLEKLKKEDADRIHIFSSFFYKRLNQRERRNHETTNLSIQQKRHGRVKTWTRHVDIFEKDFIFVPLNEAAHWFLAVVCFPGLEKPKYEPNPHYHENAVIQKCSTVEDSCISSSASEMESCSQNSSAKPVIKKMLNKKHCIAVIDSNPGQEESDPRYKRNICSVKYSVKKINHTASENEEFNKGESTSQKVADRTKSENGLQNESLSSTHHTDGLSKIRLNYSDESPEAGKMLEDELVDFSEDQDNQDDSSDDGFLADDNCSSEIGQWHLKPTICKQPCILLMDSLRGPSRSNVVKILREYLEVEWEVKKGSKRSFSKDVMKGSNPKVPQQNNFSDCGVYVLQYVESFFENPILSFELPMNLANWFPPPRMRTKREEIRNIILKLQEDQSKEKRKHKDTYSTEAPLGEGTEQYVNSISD
SENP1 FRET inh – human SENP1 catalytic domain inhibitors, primary screen, biochemical, FRET, uHTS; actives 0.21% (n = 360,000); inhibition, % at 10 µM; recombinant SENP1 catalytic domain, CyPet-SUMO1-YPet FRET cleavage;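 active means inhibition at least 30% at 10 µM, raw YFP signal under a set limit, fluorescence ratio 0.5 to 1.5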;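 further: 0% = enzyme with DMSO and 100% = no enzyme wells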
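Material – human SENP1 catalytic domain · Input – SENP1 enzyme, 20 pM final · Compound dosing – single concentration of 10 µM compound, 0.5% DMSO final · Timing – enzyme reaction for 50 min at room temperature, dark · Measured by – FRET fluorescence in CFP and YFP emission channels · Control set – no-enzyme wells low, DMSO-plus-enzyme wells high control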
Platelet DG rel – inhibitors of platelet dense granule secretion, primary screen, cell-based, MLPCN, human platelets; actives 0.22% (n = 300,000); inhibition, %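 (compounds screened at 7.5 µM in platelet-rich plasma)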; human platelet-rich plasma, SFLLRN dense granule ATP release, luminescence;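 active means mean replicate score, as percent of positive control, at or above 50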
SENP8 block-2 – human SENP8 protease inhibitors, primary screen, biochemical, fluorescence, Nedd8 protein substrate, uHTS; actives 0.64% (n = 360,000); AID 602440, 2012; inhibition, % at 20 µM; Sentrin-specific protease 8 (Homo sapiens), Q96LD8; recombinant SENP8; in the data active means inhibition mostly above about 40%, no sharp cut-off; inactive means mostly below about 27%
Active calls of the source: *; / = not tested or not shown. Rows were chosen to be rich in hits. Some 2.6% of all compounds tested hit in one or more screens of this group.

SMILES | SENP7 inh | SENP8 block-1 | SENP6 inh | SENP1 FRET inh | Platelet DG rel | SENP8 block-2
Brc1ccc(-c2nnc(-c3ccco3)o2)cc1 | 60.2* | 66.2* | 80.8* | 0.3 | -51.0 | -207.5
COc1cc([N+](=O)[O-])cc(/C=C2/SC(=S)N(Cc3ccccc3)C2=O)c1O | / | / | / | 78.9* | 0.9 | 37.4
Cc1ccc(NCCN(C)C)c2c(=O)c3cc(O)ccc3sc12 | / | / | / | 37.2* | / | 27.3
Cc1[nH]n(-c2ccccc2)c(=O)c1C(c1ccc(C(=O)O)cc1)c1c(C)[nH]n(-c2ccccc2)c1=O | 18.0 | -2.7 | 26.1 | 2.5 | 8.0 | 71.2*
Cc1cnc(C(=O)N(CCCn2ccnc2)C2C(=O)Nc3ccccc3N=C2c2ccccc2)cn1 (stereo not drawn) | / | / | / | -0.2 | / | 2.6
O=C1NC(=S)S/C1=C\c1cc2ccccc2nc1N1CCCCC1 | -0.3 | 25.4 | 28.0 | 76.5* | -1.0 | 7.9
NC(CO)C(=O)NNCc1ccc(O)c(O)c1O (stereo not drawn) | 16.2 | 4.3 | 8.9 | 4.6 | 1.4 | 44.8*
COc1ccc(Br)cc1CNc1ccc(O)cc1 | 57.9* | -5.7 | 6.4 | 0.7 | / | 60.9*
O=C(COC(=O)c1nc(Cl)ccc1Cl)NCc1cccs1 | -2.5 | 8.1 | -11.1 | 0.8 | / | 1.9
CC1CCCCN1Cc1nc2c(c(=O)n(C)c(=O)n2C)n1CCCc1ccccc1 (stereo not drawn) | 5.6 | 0.7 | -15.3 | -0.9 | 55.5* | 9.2
COc1cc(C(c2c(C)[nH][nH]c2=O)c2c(C)[nH][nH]c2=O)ccc1OC(=O)c1cccc([N+](=O)[O-])c1 | 0.2 | -1.4 | -8.5 | -0.7 | / | 42.3*
CNC(=S)Nc1ccc(C(N)=O)cc1 | 11.6 | -1.6 | 1.0 | -0.3 | 58.2* | 18.1
COc1ccc(C2OC(CCc3ccccc3)CC3=C2C(=O)OC(C)(C)O3)cc1 (stereo not drawn) | / | / | / | 0.3 | / | 10.5
Cc1ccc2nc(N3C(=O)C(O)=C(C(=O)c4ccc(C)o4)C3c3ccco3)sc2c1 (stereo not drawn) | 76.2* | 64.3* | 78.2* | -82.8 | / | -131.7
CCOC(=O)c1sc(NC(C)=O)cc1C | 1.7 | 0.7 | -6.8 | 0.9 | 7.8 | 3.6
Cc1ccccc1-n1c(=O)cc(N2CCN(C(=O)c3ccco3)CC2)[nH]c1=O | 7.7 | 2.3 | 6.5 | -1.3 | 52.5* | 2.8
CN(C)c1cccc(C(=O)NNC(=O)CSc2ccccc2)c1 | -0.3 | 0.5 | -10.9 | 0.7 | 19.6 | -144.4
Cc1nc2nc(-c3ccc(Cl)cc3)cn2nc1C | -6.3 | 62.4* | 69.2* | -14.1 | 7.9 | -499.7
Cc1cc2nc(-c3ccc[nH]c3=O)n(Cc3ccc(F)cc3)c2cc1C | -2.1 | -8.4 | 3.8 | -6.9 | 1.6 | -309.2
N#Cc1ccsc1NC(=O)COC(=O)c1ccc(NC(N)=O)cc1 | 68.8* | 73.3* | 49.9 | -1.8 | -4.7 | -1.9
O=C1Nc2ccccc2/C1=N\N=C\c1ccc(O)c(O)c1 | -12.8 | -13.6 | -11.0 | 4.0 | 1.5 | 56.7*
COC(=O)c1ccc(COc2ccc(C)c(C)c2)o1 | 3.5 | 28.7 | 36.2 | -1.5 | 2.2 | 9.6
CCCCn1nnnc1C(c1ccccc1)N1CCN(c2ccc(C(F)(F)F)cn2)CC1 (stereo not drawn) | / | / | / | 1.5 | / | -1.5
COc1cc(NC(=O)Nc2nnc([C@@H]3C[C@H](O)[C@@H](CO)O3)s2)cc(OC)c1OC | / | / | / | 0.6 | / | 3.7
CC(C)(C)NC(=O)C(c1ccc(C(F)(F)F)cc1)n1c(=O)c(-c2ccco2)nc2ccccc21 (stereo not drawn) | / | / | / | -28.0 | / | -407.0
SMILES | SENP7 inh | SENP8 block-1 | SENP6 inh | SENP1 FRET inh | Platelet DG rel | SENP8 block-2
c1ccc2c(c1)nnn1c3ccccc3nc21 | 96.3* | 86.2* | 95.6* | / | 15.4 | /
CCOC(=O)C1CCCN(C(=O)c2cc3cc4ccc(OC)cc4nc3o2)C1 (stereo not drawn) | 8.8 | -3.5 | 2.8 | 0.4 | -3.7 | -310.8
Oc1ccc(N=Cc2ccc(O)c(O)c2)cc1 | 7.9 | 23.2 | 38.8 | -1.3 | -4.0 | 61.9*
Cc1[nH]n(-c2ccccc2)c(=O)c1/C=N/c1ccccn1 | 0.7 | 1.1 | -9.6 | -0.1 | 2.9 | 40.9*
CCOC(=O)N1CCN(C(=O)COC(=O)CSc2ccc([N+](=O)[O-])cc2)CC1 | -2.4 | 0.8 | -2.5 | 5.9 | -4.7 | 8.7
CC(C)c1ccc(COc2ccc(C(=O)N3CCOCC3)cc2)cc1 | 7.1 | 1.6 | 2.6 | 1.9 | 1.8 | 3.9
CCn1c(=O)cc(N2CCN(Cc3ccccc3)CC2)[nH]c1=O | -10.8 | -11.0 | -4.4 | -2.0 | 52.6* | 7.5
COc1cc(OC)cc(C(=O)NCCN2C(=O)S/C(=C\c3cccs3)C2=O)c1 | -8.7 | -17.5 | -34.7 | 0.6 | 1.9 | 11.8
COC(=O)c1ccc(NC(=O)c2cc3sccc3n2C)cc1 | / | / | / | -23.4 | -4.7 | -187.3
CC1Oc2ccccc2N(CC(=O)NCc2ccc3c(c2)OCO3)C1=O (stereo not drawn) | -3.3 | 6.7 | 5.8 | 1.5 | 9.7 | 6.7
CC1CCN(c2nc3ccc(C(=O)O)cc3s2)CC1 | 96.2* | 97.1* | 97.4* | -1.5 | -1.7 | 21.0
O=c1cc(-c2ccc(O)c(O)c2)oc2ccc3ccccc3c12 | 99.3* | 95.8* | 95.4* | 0.3 | / | -86.9
Cc1cc(=O)[nH]c(-c2ccc(Cl)cc2)n1 | -1.3 | -2.7 | -4.3 | 0.9 | 1.5 | 13.3
Cc1ccc(Nc2nc3ccccc3s2)cc1 | 87.4* | 72.4* | 82.3* | 1.6 | 12.0 | 9.2
CCOC(=O)c1c(C)c(-c2ccccc2)n(CC(=O)N2CCN(C)CC2)c1C | 8.8 | -3.8 | -26.5 | -0.4 | -1.7 | -4.4
C[C@H](CO)N1C[C@H](C)[C@@H](CN(C)S(=O)(=O)c2ccccc2)OCc2cnnn2CCCC1=O | / | / | / | 1.9 | / | 15.3
COc1cc(F)ccc1CN1CCC(n2nccc2NC(=O)C2CCOC2)CC1 (stereo not drawn) | -1.3 | 15.8 | -15.0 | 0.5 | -4.0 | 9.5
Cc1ccc(/C=C/c2ccc3cccc(O)c3n2)s1 | 3.9 | 8.0 | 10.4 | -11.1 | -7.1 | -40.6
COc1ccc(-n2c3c(c(=O)[nH]c2=O)C(NC(C)=O)(C(F)(F)F)C(=O)N3)cc1 (stereo not drawn) | -10.3 | -5.8 | 4.0 | -0.7 | 2.2 | 11.0
O=C(O)/C=C/c1coc2ccc(F)cc2c1=O | 7.5 | 0.9 | -1.1 | -0.9 | -12.8 | -17.3
CN(C)c1ncc(C2=C(Cl)C(=O)C(N3CCCC3)=C(Cl)C2=O)s1 | 18.9 | 31.8 | 16.6 | -3.4 | 6.7 | 46.5*
CSc1ccccc1NC(=O)CN1C(=O)C2CC=CCC2C1=O (stereo not drawn) | -2.5 | 17.5 | -5.6 | 1.8 | / | 21.1
C[C@@H]1CN([C@H](C)CO)C(=O)c2cccc(NS(=O)(=O)c3ccccc3)c2O[C@H]1CN(C)C | 9.8 | 0.6 | -9.1 | -0.1 | / | 4.5
CCN(CC)c1ccc2c(-c3ccc(S(=O)(=O)O)cc3S(=O)(=O)[O-])c3ccc(=[N+](CC)CC)cc-3oc2c1 | 9.5 | 31.8 | 14.0 | 33.6* | 31.6 | 17.0
